Measured values published in ChEMBL document CHEMBL1121948, “Alkylation of the prosthetic heme in cytochrome P-450 during oxidative metabolism of the sedative-hypnotic ethchlorvynol” (1982).

Columns and labels:
Assay type in all cases: functional
[1] = organism: Rattus norvegicus; assay: Percentage cytochrome P-450 loss from phenobarbital pretreated rats was measured in the presence of oxygen and NADPH after 10 min
In short: (§1)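 Liver microsomes from phenobarbital-pretreated male Sprague-Dawley rats (1 mg/mL protein) were incubated at 37 °C with 1 mM ethchlorvynol, 1 mM NADPH, 1.5 mM EDTA and 150 mM KCl in […], pH 7.4, under air. The reaction was started with NADPH. Cytochrome P-450 loss was measured spectroscopically. Values are the mean ± SD of three determinations.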

[2] = organism: Rattus norvegicus; assay: Percentage cytochrome P-450 loss from phenobarbital pretreated rats was measured in the presence of oxygen and NADPH after 20 min; in short: as §1
[3] = organism: Rattus norvegicus; assay: Percentage cytochrome P-450 loss from phenobarbital pretreated rats was measured in the presence of oxygen and NADPH after 30 min; in short: as §1
[4] = organism: Rattus norvegicus; assay: Percentage cytochrome P-450 loss from phenobarbital pretreated rats was measured in the presence of the Ethchlorvynol after 10 min; Not detectable
[5] = organism: Rattus norvegicus; assay: Percentage cytochrome P-450 loss from phenobarbital pretreated rats was measured in the presence of the Ethchlorvynol after 20 min; Not detectable
[6] = organism: Rattus norvegicus; assay: Percentage cytochrome P-450 loss from phenobarbital pretreated rats was measured in the presence of the Ethchlorvynol after 30 min; Not detectable
[7] = organism: Rattus norvegicus; assay: Percentage cytochrome P-450 loss from phenobarbital pretreated rats was measured in the presence of the NADPH after 10 min; Not detectable
[8] = organism: Rattus norvegicus; assay: Percentage cytochrome P-450 loss from phenobarbital pretreated rats was measured in the presence of the NADPH after 20 min; Not detectable
[9] = organism: Rattus norvegicus; assay: Percentage cytochrome P-450 loss from phenobarbital pretreated rats was measured in the presence of the NADPH after 30 min; Not detectable
[10] = organism: Rattus norvegicus; assay: Percentage cytochrome P-450 loss from phenobarbital pretreated rats was measured in the presence of the oxygen after 20 min
[11] = organism: Rattus norvegicus; assay: Heme loss from phenobarbital pretreated rats was measured in the presence of oxygen and NADPH after 20 min
In short: (§2)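 This was a separate 20-min experiment using the standard microsomal mix at 37 °C: phenobarbital-induced rat microsomes at 1 mg/mL, 1 mM ethchlorvynol, 1 mM NADPH, EDTA and KCl in phosphate buffer pH 7.4. P-450 loss was measured spectroscopically and heme loss by the pyridine hemochromogen assay, both expressed in nmol. Values are the mean ± SD of three determinations.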

[12] = organism: Rattus norvegicus; assay: Cytochrome P-450 loss from phenobarbital pretreated rats was measured in the presence of oxygen and NADPH after 20 min; in short: as §2

## C#CC(O)(/C=C/Cl)CC (configuration not stated) [ETHCHLORVYNOL]
[1]
  Cytochrome loss: 30%
[2]
  Cytochrome loss: 35%
[3]
  Cytochrome loss: 38%
[4]
  Cytochrome loss: Not detectable
[5]
  Cytochrome loss: Not detectable
[6]
  Cytochrome loss: Not detectable
[7]
  Cytochrome loss: Not detectable
[8]
  Cytochrome loss: Not detectable
[9]
  Cytochrome loss: Not detectable
[10]
  Cytochrome loss: 4%
[11]
  Heme loss: 0.32 nM
[12]
  P-450 loss: 0.52 nM
